The values below come from ChEMBL document CHEMBL4359831, “Chemoproteomics of an Indole-Based Quinone Epoxide Identifies Druggable Vulnerabilities in Vancomycin-Resistant Staphylococcus aureus” (J Med Chem, 2019).

In brackets after ≈: the same amount, converted by molar mass. Activity calls are given as the source filed them. The rule behind the calls is not given here.

Experiment [1] can be described thus: L-cysteine reactivity in pH 7.4 phosphate buffer assessed as pseudo first order rate constant at 100 uM measured at 10 mins time interval up to 60 mins by HPLC analysis.
The subject of experiment [2] is Staphylococcus aureus. The experiment in a line: Binding affinity to Staphylococcus aureus ATCC 29213 Catabolite control protein A at 10 uM in presence of 9-(Pent-4-yn-1-yl)-1a,10a-dihydro-2H-oxireno[2',3':4,5]-benzo[1,2-a]carbazole-2,10(9H)-dione after 1 hr by biotin-azide fluorescence dependent LC-MS/MS-based ABPP assay. An outline of the steps:
(§1)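 Competitive LC–MS/MS ABPP on S. aureus soluble proteome. Pretreatment 1 h with DMSO, compound (10 μM), comparator (10 μM) or iodoacetamide (10 mM). Chase with alkyne probe (10 μM, 1 h), then Cu-catalysed click with biotin-azide and LC–MS/MS. Targets were proteins at ratio ≤0.1 versus DMSO in the compound and IAM groups and ~1 in the comparator group.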

Experiment [3] deals with Staphylococcus aureus. The experiment is described as follows: Antibacterial activity against vancomycin-resistant Staphylococcus aureus AIS100050 after 16 to 18 hrs by CLSI M07-A10 protocol based dilution method. Type of experiment: functional.
A further experiment relates to Escherichia coli. The experiment in a line: Antibacterial activity against Escherichia coli ATCC 25922 after 16 to 18 hrs by CLSI M07-A10 protocol based dilution method. Format: functional.
The test system of experiment [4] is Staphylococcus aureus. The experiment is described as follows: Antibacterial activity against Staphylococcus aureus ATCC 29213 after 16 to 18 hrs by CLSI M07-A10 protocol based dilution method. Format: functional. The method, boiled down:
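MIC against ATCC 29213 determined by a previously described protocol; values in μg/mL.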

Experiment [5] has as its system Staphylococcus aureus. The experiment is described as follows: Bactericidal activity against vancomycin-resistant Staphylococcus aureus HIP11714 at 10 times MIC measured up to 24 hrs by time kill assay. Type of experiment: functional, organism-based.
The test system of experiment [6] is Staphylococcus aureus. The experiment is described as follows: Antibacterial activity against vancomycin-resistant Staphylococcus aureus 1002434 after 16 to 18 hrs by CLSI M07-A10 protocol based dilution method. Format: functional.
The test system of experiment [7] is Staphylococcus aureus. The experiment is described as follows: Antibacterial activity against vancomycin-resistant Staphylococcus aureus SA-HIP-11983 after 16 to 18 hrs by CLSI M07-A10 protocol based dilution method. Type of experiment: functional.
Experiment [8] addresses T1, Alkaline phosphatase synthesis transcriptional regulatory protein (Staphylococcus aureus) (UniProt W8TVM3).
T1 sequence (whole entry): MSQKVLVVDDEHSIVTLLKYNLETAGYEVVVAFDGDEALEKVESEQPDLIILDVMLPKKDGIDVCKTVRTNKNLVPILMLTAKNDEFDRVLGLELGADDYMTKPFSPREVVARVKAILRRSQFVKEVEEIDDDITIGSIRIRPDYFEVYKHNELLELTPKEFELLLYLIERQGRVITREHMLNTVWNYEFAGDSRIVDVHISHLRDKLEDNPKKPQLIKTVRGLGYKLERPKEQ
The experiment in a line: Binding affinity to Staphylococcus aureus ATCC 29213 Transcriptional regulator PhoP at 10 uM in presence of 9-(Pent-4-yn-1-yl)-1a,10a-dihydro-2H-oxireno[2',3':4,5]-benzo[1,2-a]carbazole-2,10(9H)-dione after 1 hr by biotin-azide fluorescence dependent LC-MS/MS-based ABPP assay. An outline of the steps: as §1

Experiment [9] has as its system Staphylococcus aureus. The experiment in a line: Binding affinity to Staphylococcus aureus ATCC 29213 Heme peroxidase at 10 uM in presence of 9-(Pent-4-yn-1-yl)-1a,10a-dihydro-2H-oxireno[2',3':4,5]-benzo[1,2-a]carbazole-2,10(9H)-dione after 1 hr by biotin-azide fluorescence dependent LC-MS/MS-based ABPP assay. An outline of the steps:
as §1

The nature of experiment [10]: L-cysteine reactivity in pH 7.4 phosphate buffer at 100 uM preincubated for 1 hr followed by mono-bromobimane addition and measured after 30 mins by fluorescence based competition assay.
Experiment [11] concerns Staphylococcus aureus. The experiment is described as follows: Binding affinity to Staphylococcus aureus ATCC 29213 Transcriptional regulator at 10 uM in presence of 9-(Pent-4-yn-1-yl)-1a,10a-dihydro-2H-oxireno[2',3':4,5]-benzo[1,2-a]carbazole-2,10(9H)-dione after 1 hr by biotin-azide fluorescence dependent LC-MS/MS-based ABPP assay. An outline of the steps: as §1
The test system of the next experiment is Acinetobacter baumannii. The experiment in a line: Antibacterial activity against Acinetobacter baumannii BAA-1605 after 16 to 18 hrs by CLSI M07-A10 protocol based dilution method. Type of experiment: functional.
The test system of experiment [12] is Staphylococcus aureus. The experiment is described as follows: Binding affinity to Staphylococcus aureus ATCC 29213 Methionine aminopeptidase at 10 uM in presence of 9-(Pent-4-yn-1-yl)-1a,10a-dihydro-2H-oxireno[2',3':4,5]-benzo[1,2-a]carbazole-2,10(9H)-dione after 1 hr by biotin-azide fluorescence dependent LC-MS/MS-based ABPP assay. The method, boiled down: as §1

Regarding `CC(C)n1c2ccccc2c2ccc3c(c21)C(=O)C1OC1C3=O` (centres undefined), the K in experiment [1] is 7.54 ×10⁻² /min. For the same compound, the result (with Staphylococcus aureus [2]; in the experiment with Staphylococcus aureus [5]; in experiment [8]; with Staphylococcus aureus [9]; in experiment [10]; with Staphylococcus aureus [11]) was Active. The result with Staphylococcus aureus [12] was Active. For the same compound, the MIC (as a rule, the lowest concentration found to suppress growth) with Staphylococcus aureus [3] is 0.5 mg/L (≈ 1.64 µM); in the experiment with Escherichia coli it was 64 mg/L (≈ 210 µM); in the experiment with Staphylococcus aureus [4] it was 0.125 to 0.5 mg/L (≈ 0.409 to 1.64 µM); in the experiment on Staphylococcus aureus [6] it was 0.5 mg/L (≈ 1.64 µM); in the experiment on Staphylococcus aureus [7], 0.5 mg/L (≈ 1.64 µM); against Acinetobacter baumannii, 64 mg/L (≈ 210 µM).
